Assay results: ChEMBL document CHEMBL1124929, “Indolo[2,1-a]isoquinolines. Syntheses, steroid hormone receptor binding affinities, and cytostatic activity” (1990)

Legend:
[1] = target: T1, Androgen Receptor (Bos taurus) (UniProt Q5EM59); assay: Relative binding affinity(RBA) for 50% displacement of [3H]mibolerone from Androgen receptor compared to testorone
T1 sequence (whole entry): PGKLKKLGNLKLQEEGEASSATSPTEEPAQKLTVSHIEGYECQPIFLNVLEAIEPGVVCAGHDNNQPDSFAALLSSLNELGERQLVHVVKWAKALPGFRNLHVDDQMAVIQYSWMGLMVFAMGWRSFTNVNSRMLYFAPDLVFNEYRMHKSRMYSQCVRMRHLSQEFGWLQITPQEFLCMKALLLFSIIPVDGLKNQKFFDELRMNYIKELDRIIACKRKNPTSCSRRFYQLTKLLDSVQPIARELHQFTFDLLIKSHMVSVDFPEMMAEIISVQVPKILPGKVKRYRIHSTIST
Method in brief: (§1)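 Receptor source was calf uterine cytosol (105000g supernatant, 3 mg/mL protein in assay). Buffers were Tris/EDTA pH 7.4, with NaN₃ for ER, molybdate/glycerol for AR, and sucrose for PR. Tracers were 1 nM [³H]estradiol, [³H]mibolerone or [³H]Org 2058. Incubation was at 0–4 °C for 16 h (ER) or 2 h (AR, PR), with 4–6 competitor concentrations. Nonspecific binding used 2 µM of the unlabeled hormone. Separation was by dextran-coated charcoal. RBA is the ratio of IC50 values for hormone and compound ×100, mean of two triplicate experiments.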

[2] = target: Estrogen receptor (Bos taurus) (UniProt Q9XSB5+P49884); assay: Relative binding affinity(RBA) for 50% displacement of [3H]-estradiol from Estrogen receptor compared to 17-beta-estradiol; type: protein assay; method in brief: as §1
MDA-MB-231 [3] = assay: Cytostatic effect on hormone-independent MDA-MB 231 human breast cancer cell proliferation at 1x10E-5 M; type: functional
Method in brief: (§2)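 Cells were plated at about 2 × 10⁴ per well in six-well dishes. MCF-7 cells were grown in modified improved MEM with 5% NCS, switched to charcoal-treated NCS two weeks before the test, and exposed for 5 days with a re-dose on day 4. MDA-MB 231 cells were grown in McCoy 5a with 10% NCS and exposed for 2 days. Compounds were given 1 day after plating in 0.1% DMSO, with DMSO-matched controls. Read-out was cell number as % T/C, mean of three experiments with six dishes.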

MDA-MB-231 [4] = assay: Effect on [3H]thymidine incorporation into MDA-MB 231 human breast cancer cells at 1x10E-5 M; type: functional
Method in brief: (§3)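 Cells were seeded at ~2 × 10⁴ per well, treated from the next day in 0.1% DMSO, with DMSO controls. MCF-7 cells were held in charcoal-stripped NCS for 2 weeks, treated for 5 days and re-dosed on day 4. MDA-MB 231 cells were grown in McCoy 5a/10% NCS and treated for 2 days. At the end, 1 µCi [³H]thymidine per well was added for 2 h. Result is % T/C, mean of three experiments × six dishes.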

MDA-MB-231 [5] = assay: Effect on [3H]-thymidine incorporation into MDA-MB 231 human breast cancer cells at 1x10E-6M; type: functional; method in brief: as §3
MDA-MB-231 [6] = assay: Cytostatic effect on hormone-independent MDA-MB 231 human breast cancer cell proliferation at5x10E-6M; type: functional; method in brief: as §2
MDA-MB-231 [7] = assay: Effect on [3H]thymidine incorporation into MDA-MB 231 human breast cancer cells at 5x10E-6M; type: functional; method in brief: as §3
MCF7 [8] = assay: Effect on hormone-dependent MCF-7 human breast cancer cell proliferation at 5x10E-6M; type: functional; method in brief: as §2
MCF7 [9] = assay: Effect on [3H]thymidine incorporation into MCF-7 human breast cancer cells at 5x10E-6M; type: functional; method in brief: as §3
MCF7 [10] = assay: Effect on hormone-dependent MCF-7 human breast cancer cell proliferation at 1x10E-5 M; type: functional; method in brief: as §2
MCF7 [11] = assay: Effect on [3H]thymidine incorporation into MCF-7 human breast cancer cells at 1x10E-5 M; type: functional; method in brief: as §3
MCF7 [12] = assay: Effect on hormone-dependent MCF-7 human breast cancer cell proliferation at 1x10E-6M; type: functional; method in brief: as §2
MCF7 [13] = assay: Effect on [3H]thymidine incorporation into MCF-7 human breast cancer cells at 1x10E-6M; type: functional; method in brief: as §3
[14] = target: T2, Estrogen receptor (Mus musculus) (UniProt O08537+P19785); assay: Estrogenic activity in uterotrophic assay in immature mice at 125 ug subcutaneous dose; type: functional
T2 sequence (O08537 whole entry, looked up): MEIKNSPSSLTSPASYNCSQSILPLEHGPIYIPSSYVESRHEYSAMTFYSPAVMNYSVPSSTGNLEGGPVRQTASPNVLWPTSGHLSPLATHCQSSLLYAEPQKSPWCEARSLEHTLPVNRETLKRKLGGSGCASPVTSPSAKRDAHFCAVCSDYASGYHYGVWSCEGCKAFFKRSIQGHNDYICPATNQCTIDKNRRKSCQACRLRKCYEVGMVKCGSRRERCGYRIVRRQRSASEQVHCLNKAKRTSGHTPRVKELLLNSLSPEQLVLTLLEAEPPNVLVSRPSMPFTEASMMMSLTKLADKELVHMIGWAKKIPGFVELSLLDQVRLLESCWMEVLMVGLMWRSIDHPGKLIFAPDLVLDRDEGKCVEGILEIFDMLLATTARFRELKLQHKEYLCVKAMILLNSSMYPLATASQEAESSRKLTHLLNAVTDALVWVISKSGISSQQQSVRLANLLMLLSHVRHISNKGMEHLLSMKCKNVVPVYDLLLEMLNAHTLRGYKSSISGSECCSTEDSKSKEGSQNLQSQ
T2 sequence (P19785 whole entry, looked up): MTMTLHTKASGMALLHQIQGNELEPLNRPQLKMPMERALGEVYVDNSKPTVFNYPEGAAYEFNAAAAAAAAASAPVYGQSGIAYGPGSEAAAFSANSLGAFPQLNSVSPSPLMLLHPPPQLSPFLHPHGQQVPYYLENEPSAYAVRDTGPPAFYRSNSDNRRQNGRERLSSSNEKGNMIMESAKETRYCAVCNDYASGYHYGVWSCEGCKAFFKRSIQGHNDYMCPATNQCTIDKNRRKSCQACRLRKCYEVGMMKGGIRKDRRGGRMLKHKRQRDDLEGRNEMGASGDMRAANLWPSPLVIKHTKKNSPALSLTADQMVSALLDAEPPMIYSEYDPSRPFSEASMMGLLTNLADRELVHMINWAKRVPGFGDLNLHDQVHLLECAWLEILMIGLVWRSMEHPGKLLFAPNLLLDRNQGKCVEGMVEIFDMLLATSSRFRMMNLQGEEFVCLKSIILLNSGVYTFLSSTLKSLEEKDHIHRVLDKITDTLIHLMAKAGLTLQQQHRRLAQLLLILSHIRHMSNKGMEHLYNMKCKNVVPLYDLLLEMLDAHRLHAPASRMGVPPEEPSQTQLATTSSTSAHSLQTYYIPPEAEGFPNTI
Method in brief: (§4)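 Immature female NMRI mice, 20 days old, in groups of 6-10, were dosed sc once daily for three consecutive days. Compounds were given in PEG/0.9% saline 1:1; vehicle controls were included. Animals were killed 24 h after the last dose. Uteri were fixed in Bouin solution and the effect was taken as uterine dry weight (mg)/body weight (g) ×100, given as mean ± SD.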

[15] = target: T2, Estrogen receptor (Mus musculus); assay: (§5) Estrogenic activity in uterotrophic assay in immature mice at 2 ug subcutaneous dose; type: functional; method in brief: as §4
[16] = target: T2, Estrogen receptor (Mus musculus); assay: (§6) Estrogenic activity in uterotrophic assay in immature mice at 40.0 ug subcutaneous dose; type: functional; method in brief: as §4
[17] = target: T2, Estrogen receptor (Mus musculus); assay: as §6; type: functional; method in brief: as §4; remark: listed apart in the source
[18] = target: T2, Estrogen receptor (Mus musculus); assay: Inhibition of 0.4 ug estrone-stimulated uterine growth in mice at 40.0 ug subcutaneous dose; type: functional
Method in brief: (§7)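 Immature 20-day-old female NMRI mice received sc injections on three consecutive days. Each injection held 0.4 µg estrone plus the compound in PEG/saline 1:1. […] Significance was tested by Mann-Whitney U test.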

[19] = target: T2, Estrogen receptor (Mus musculus); assay: Inhibition of 0.4 ug estrone-stimulated uterine growth in mice at 2 ug subcutaneous dose; type: functional; method in brief: as §7
Bos taurus = species: Bos taurus; assay: Relative binding affinity(RBA) as ratio of progesterone and compound required to displace [3H]-org 2058 binding to Progesterone receptor by 50%; method in brief: as §1
MDA-MB-231 [20] = assay: Cytostatic effect on hormone-independent MDA-MB 231 human breast cancer cell proliferation at 1x10E-6M; type: functional; method in brief: as §2
MCF7 [21] = assay: Effect on [3H]-thymidine incorporation into MCF-7 human breast cancer cells at 1x10E-5 M; type: functional; method in brief: as §3
[22] = target: T1, Androgen Receptor (Bos taurus); assay: Relative binding affinities (RBA) for Androgen receptor (AR); method in brief: as §1
[23] = target: T2, Estrogen receptor (Mus musculus); assay: (§8) Estrogenic activity in uterotrophic assay in immature mice at 50.0 ug subcutaneous dose; type: functional; method in brief: as §4
[24] = target: T2, Estrogen receptor (Mus musculus); assay: (§9) Estrogenic activity in uterotrophic assay in immature mice at 10.0 ug subcutaneous dose; type: functional; method in brief: as §4
[25] = target: T2, Estrogen receptor (Mus musculus); assay: as §5; type: functional; method in brief: as §4; remark: listed apart in the source
[26] = target: T2, Estrogen receptor (Mus musculus); assay: (§10) Estrogenic activity in uterotrophic assay in immature mice at 250 ug subcutaneous dose; type: functional; method in brief: as §4
[27] = target: T2, Estrogen receptor (Mus musculus); assay: as §8; type: functional; method in brief: as §4; remark: listed apart in the source
[28] = target: T2, Estrogen receptor (Mus musculus); assay: as §10; type: functional; method in brief: as §4; remark: listed apart in the source
[29] = target: T2, Estrogen receptor (Mus musculus); assay: as §9; type: functional; method in brief: as §4; remark: listed apart in the source
[30] = target: T2, Estrogen receptor (Mus musculus); assay: Inhibition of 0.4 ug estrone-stimulated uterine growth in mice at 10.0 ug subcutaneous dose; type: functional; method in brief: as §7
[31] = target: T2, Estrogen receptor (Mus musculus); assay: Inhibition of 0.4 ug estrone-stimulated uterine growth in mice at 250 ug subcutaneous dose; type: functional; method in brief: as §7
[32] = target: T2, Estrogen receptor (Mus musculus); assay: Inhibition of 0.4 ug estrone-stimulated uterine growth in mice at 50.0 ug subcutaneous dose; type: functional; method in brief: as §7

Row | Structure (SMILES) | RBA [1] | RBA [2] | T/C (MDA-MB-231 [3]) [%] | T/C (MDA-MB-231 [4]) [%] | T/C (MDA-MB-231 [5]) [%] | T/C (MDA-MB-231 [6]) [%] | T/C (MDA-MB-231 [7]) [%] | T/C (MCF7 [8]) [%] | T/C (MCF7 [9]) [%] | T/C (MCF7 [10]) [%] | T/C (MCF7 [11]) [%] | T/C (MCF7 [12]) [%] | T/C (MCF7 [13]) [%] | Effect [15] | RBA (Bos taurus) | T/C (MDA-MB-231 [20]) [%] | T/C (MCF7 [21]) [%] | other results
1 | CCC1Cc2cc(OC(C)=O)c(OC(C)=O)cc2-c2cc3cc(OC(C)=O)ccc3n21 (configuration not stated) | < 0.01 | 2.9 | 51 | 38 | 77 | 62 | 35 | 39 | 11 | 22 | 3 | 89 | 95 | 21.2 | 0.04 | 100 |  | Effect [14]: 55.8; Effect [16]: 42.8; Effect [17]: 49.7; inhibition [18]: 15.7%; inhibition [19]: 11.7%
2 | CC/C(=C(\c1ccccc1)c1ccc(OCCN(C)C)cc1)c1ccccc1 [TAMOXIFEN] |  |  | 94 | 97 | 100 |  |  |  |  | 17 |  | 51 | 46 |  |  | 107 | 5 | 
3 | CC(=O)Oc1ccc2c(c1)CCn1c-2cc2cc(OC(C)=O)c(OC(C)=O)cc21 | < 0.01 | 0.01 |  |  |  |  |  |  |  |  |  |  |  |  |  |  |  | 
4 | CC(=O)Oc1ccc2c(c1)CCn1c-2cc2cc(OC(C)=O)ccc21 |  | 2 |  |  |  |  |  |  |  |  |  |  |  |  | < 0.01 |  |  | relative binding affinity (RBA) [22]: < 0.01
5 | CCc1cc2cc(OC(C)=O)ccc2c2cc3ccc(OC(C)=O)cc3n12 | 0.01 | 1.5 |  | 3 | 80 | 8 | 7 |  |  | 5 |  | 75 | 70 |  | < 0.01 |  | 3 | 
6 | CCC1Cn2c(cc3cc(OC(C)=O)ccc32)-c2ccc(OC(C)=O)cc21 (configuration not stated) | < 0.01 | 2.5 | 45 | 25 |  | 88 | 90 | 97 | 95 | 31 | 7 |  |  | 16.8 | < 0.01 |  |  | Effect [23]: 24.1; Effect [24]: 44.1; Effect [25]: 50.9; Effect [26]: 42.7; Effect [27]: 42.5; Effect [28]: 46.1; Effect [29]: 21.5; inhibition [30]: 18.7%; inhibition [31]: 22.4%; inhibition [32]: 23.3%
